From PubChem BioAssay come the findings set out here.

A number with no mark means an inactive call. Calls of active or inactive are those of the source.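 How the source made its calls, unless noted: active means fluorescence slope after compound addition differing from the mean of all tested samples at 99.7% confidence, mostly higher but some lower; inactive means the rest.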

Sequence of Muscarinic acetylcholine receptor M4 (Homo sapiens) (P08173 whole entry, looked up): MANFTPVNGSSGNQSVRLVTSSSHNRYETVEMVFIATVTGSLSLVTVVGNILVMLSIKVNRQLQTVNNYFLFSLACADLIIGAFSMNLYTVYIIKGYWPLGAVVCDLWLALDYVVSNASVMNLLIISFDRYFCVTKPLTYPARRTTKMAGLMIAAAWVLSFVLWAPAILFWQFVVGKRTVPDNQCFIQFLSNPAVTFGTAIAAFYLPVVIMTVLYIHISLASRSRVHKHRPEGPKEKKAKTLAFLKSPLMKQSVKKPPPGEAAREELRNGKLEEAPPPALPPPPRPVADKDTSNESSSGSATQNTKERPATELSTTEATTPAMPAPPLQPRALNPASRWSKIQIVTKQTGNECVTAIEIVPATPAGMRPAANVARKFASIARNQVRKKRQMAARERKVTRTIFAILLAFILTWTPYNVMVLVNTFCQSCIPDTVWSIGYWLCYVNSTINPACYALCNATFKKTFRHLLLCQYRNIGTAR

In the first assay the target is Muscarinic acetylcholine receptor M4 (Homo sapiens) (UniProt P08173). Description: M4-linked GIRK flux change, two-sided – cell-based, HEK293 M4/GIRK, thallium flux, BTC-AM, M4 allosteric agonist project, primary screen (AID 625).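 Further: thallium influx through GIRK channels coupled to M4 in HEK293 cells with BTC-AM dye.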 Particulars: at 10 µM, actives lie on both sides. The method, boiled down:
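Material – HEK293 cells with M4 receptor and GIRK channels · Buffer or medium – pH 7.3 thallium assay buffer · Doses – one dose, 10 µM final · Timing – cells overnight at 37 °C, BTC-AM loading 1 h, reads 2 min total · Measured by – kinetic fluorescence with BTC-AM dye · Controls – carbachol and DMSO controls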
`N#CC1=C(N)OC2=C(C(=O)CCC2)C1CCc1ccccc1` (stereo not drawn): the fluorescence slope was 0.00745.
The same measure, in the same setting: to `CC(=N\O)/C(CN(C)C)=N/O` belongs 0.00548; to `CCOC(=O)C1/C(=N\O)CC(C)(O)C(C(=O)OCC)C1c1ccc(N(C)C)cc1` (stereo not drawn), 0.00445; to `CCOc1cc(C2Nc3ccccc3C(=O)N2c2ccccc2OC)ccc1O` (stereo not drawn), 0.0049.
Take `CCOC(=O)C1=C(N)c2ccccc2CC1C(C)C` (stereo not drawn): the fluorescence slope is 0.00588.
Still for that read-out and setting: the same measure for `CCOc1ccc2nc(SCC(=O)Nc3ncccn3)[nH]c2c1`: 0.00652; for `O=C(CCN1C(=O)c2ccccc2C1=O)OCN1C(=O)c2ccccc2C1=O`: 0.00607; for `CCOC(=O)Cc1nnc(Nc2cccc(O)c2)c2ccccc12`: 0.0057.
With `Cc1cc(/C=N\O)c(C)n1-c1ccncc1`, the fluorescence slope was 0.00493.
Same read-out and setting: to `Cc1ccc(NC(=O)CSC2=C(C#N)C(c3ccc4c(c3)OCO4)CC(=O)N2)cc1C` (stereo not drawn) belongs 0.00748; to `CC1(C2(O)CC(c3ccccc3)ON2)CCCCC1` (stereo not drawn), 0.00556; to `COc1ccc(Cn2c(N)c(C#N)c3nc4ccccc4nc32)cc1OC`, 0.00496.
On to `Cc1nnc(SCC(=O)N2CCC(C(N)=O)CC2)s1`, for which the fluorescence slope is 0.00524.
On to `C=CCn1c(SCC(=O)c2ccccc2)nnc1-c1ccc2c(c1)OCO2`, for which the fluorescence slope was 0.00674.
Take `CC(C)(C)c1ccc(O)c(N)c1`: the fluorescence slope was 0.00646.
Regarding `CC(=O)Nc1ccc(-c2cc3ccccc3o2)cc1`, the fluorescence slope is 0.00556.
The same measure, in the same setting: to `COC(=O)c1ccccc1NC(=O)CSc1nnc(-c2ccncc2)o1` belongs 0.00541; to `Cc1c(C=NCCOCc2ccccc2)cnn1C`, 0.00645; to `CCS(=O)(=O)CCn1c([N+](=O)[O-])cnc1C`, 0.00503.
Same read-out and setting: the same measure for `Cc1ccc(-n2c(N)c(C(N)=O)sc2=S)cc1`: 0.00756.
Same read-out and setting: the same measure for `CCN(CC)CCOC(=O)C1(c2ccc(OC)c(OC)c2)CCCC1`: 0.00575; for `CCN(CC)C(=O)c1sc2nc(-c3cccs3)cc(-c3cccs3)c2c1N`: -0.00241 (active).
Regarding `COc1ccc(/C(O)=C2/C(=O)C(=O)N(CCN(C)C)C2c2ccccn2)cc1OC` (stereo not drawn), the fluorescence slope is 0.00535.
Consider `CC1(C(=O)CSc2nc3ccccc3s2)CCC(=O)O1` (stereo not drawn), for which the fluorescence slope was 0.00529.
For `O=C(O)CC1Sc2nc3ccccc3n2C1=O` (stereo not drawn), the fluorescence slope is 0.00487.
For the compound `CC(=O)Nc1ccc(Oc2ccc3nc(C)[nH]c3c2)cc1`, the fluorescence slope is 0.00521.
The same measure, in the same setting: the same measure for `CC(C)c1nc(NCC2CCCO2)c(C#N)c2c1COC(C)(C)C2` (stereo not drawn): 0.00335.
Still for that read-out and setting: the same measure for `N#Cc1nc(COc2ccc(Br)cc2)oc1N1CCCC1`: 0.00636.
Take `CCCC1Cc2c(sc3ncnc(N)c23)CO1` (stereo not drawn): the fluorescence slope is 0.00429.
Still for that read-out and setting: the same measure for `Cc1nc(Sc2cccn2C)c(C(F)(F)F)c(=O)[nH]1`: 0.00695; for `COC(=O)c1cc(Br)c(=O)n(-c2nccs2)c1`: 0.00469.
Same read-out and setting: the same measure for `Cc1ccc(SCc2[nH]nc3c2C(c2ccc(C)o2)C(C#N)=C(N)O3)cc1` (stereo not drawn): 0.00561; for `COc1cccc(C2C(C(=O)c3cc4ccccc4o3)=C(O)C(=O)N2CCN(C)C)c1OC` (stereo not drawn): 0.00523.
On the same count and under the same terms, the same measure for `Cc1cc(C)n(CC2CC(=O)N(c3ccc(Cl)c(Cl)c3)C2=O)n1` (stereo not drawn): 0.00497; for `CN1CCN(c2nc3c(c(=O)n(C)c(=O)n3C)n2Cc2cccc3ccccc23)CC1`: 0.0044.
`CC(C)C(=O)N1CCN(c2nc(-c3ccccc3)c3c(c2C#N)CCCC3)CC1`: the fluorescence slope is 0.00499.
On to `CCSc1nc(O)c(C2OC(=O)c3c2ccc(OC)c3OC)c(=O)n1-c1ccccc1` (stereo not drawn), for which the fluorescence slope is 0.00691.
For the compound `COc1cccc(NC(=O)CC2SC(=Nc3ccccc3)NC2=O)c1` (stereo not drawn), the fluorescence slope was 0.00596.
As to `Cc1nnc(NCc2n[nH]c(=O)c3ccccc23)c2ccccc12`, the fluorescence slope is 0.0052.

Test system in another assay: not listed separately
Description: inhibitors of larval lipid processing in zebrafish, primary screen, whole organism, PED6 fluorescence, gall bladder and intestine (AID 686;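 active means a full or partial loss of lipid-probe fluorescence in the fish gall bladder, intestine or both, judged by eye; inactive means no fluorescence loss, or compound toxic to the fish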;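 further: larvae 5 to 7 days old with five fish per well; signal comes from phospholipase A2 cleavage of quenched PED6 carried via bile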). The note with it: Zebrafish larvae PED6 lipid processing, fluorescence scoring; screened at 20 µM (by protocol). The method, boiled down: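 system = live zebrafish larvae aged 5-7 days, whole organism | probe or stimulus = ingested quenched lipid PED6 at 100 nM | doses = 20 µM single dose | timing = overnight exposure | detection = fluorescence microscopy with visual scoring of gall bladder and intestine | read-out = visual per-well fluorescence inhibition score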
Regarding `N#CC1=C(N)OC2=C(C(=O)CCC2)C1CCc1ccccc1` (stereo not drawn), the call was inactive.
As to `CC(=N\O)/C(CN(C)C)=N/O`, the result was inactive.
On the same count and under the same terms, to `CCOC(=O)C1/C(=N\O)CC(C)(O)C(C(=O)OCC)C1c1ccc(N(C)C)cc1` (stereo not drawn) belongs “inactive”.
`CCOc1cc(C2Nc3ccccc3C(=O)N2c2ccccc2OC)ccc1O` (stereo not drawn): the result was inactive.
Consider `CCOC(=O)C1=C(N)c2ccccc2CC1C(C)C` (stereo not drawn), for which the compound was classed as inactive.
For the compound `CCOc1ccc2nc(SCC(=O)Nc3ncccn3)[nH]c2c1`, the compound was called inactive.
As to `O=C(CCN1C(=O)c2ccccc2C1=O)OCN1C(=O)c2ccccc2C1=O`, the call was inactive.
On the same count and under the same terms, the same measure for `CCOC(=O)Cc1nnc(Nc2cccc(O)c2)c2ccccc12`: “inactive”; for `Cc1cc(/C=N\O)c(C)n1-c1ccncc1`: “inactive”; for `Cc1ccc(NC(=O)CSC2=C(C#N)C(c3ccc4c(c3)OCO4)CC(=O)N2)cc1C` (stereo not drawn): “inactive”.
Same read-out and setting: the same measure for `CC1(C2(O)CC(c3ccccc3)ON2)CCCCC1` (stereo not drawn): “inactive”; for `COc1ccc(Cn2c(N)c(C#N)c3nc4ccccc4nc32)cc1OC`: “inactive”; for `Cc1nnc(SCC(=O)N2CCC(C(N)=O)CC2)s1`: “inactive”.
`C=CCn1c(SCC(=O)c2ccccc2)nnc1-c1ccc2c(c1)OCO2`: the result was inactive.
Still for that read-out and setting: the same measure for `CC(C)(C)c1ccc(O)c(N)c1`: “inactive”; for `CC(=O)Nc1ccc(-c2cc3ccccc3o2)cc1`: “inactive”.
Regarding `COC(=O)c1ccccc1NC(=O)CSc1nnc(-c2ccncc2)o1`, the compound was called inactive.
The same measure, in the same setting: to `Cc1c(C=NCCOCc2ccccc2)cnn1C` belongs “inactive”; to `CCS(=O)(=O)CCn1c([N+](=O)[O-])cnc1C`, “inactive”; to `Cc1ccc(-n2c(N)c(C(N)=O)sc2=S)cc1`, “inactive”.
As for `CCN(CC)CCOC(=O)C1(c2ccc(OC)c(OC)c2)CCCC1`, the compound was called inactive.
Regarding `CCN(CC)C(=O)c1sc2nc(-c3cccs3)cc(-c3cccs3)c2c1N`, the outcome is “active; no signal in gallbladder and intestine”.
As to `COc1ccc(/C(O)=C2/C(=O)C(=O)N(CCN(C)C)C2c2ccccn2)cc1OC` (stereo not drawn), the call was inactive.
Still for that read-out and setting: the same measure for `CC1(C(=O)CSc2nc3ccccc3s2)CCC(=O)O1` (stereo not drawn): “inactive”.
Same read-out and setting: to `O=C(O)CC1Sc2nc3ccccc3n2C1=O` (stereo not drawn) belongs “inactive”; to `CC(=O)Nc1ccc(Oc2ccc3nc(C)[nH]c3c2)cc1`, “inactive”; to `CC(C)c1nc(NCC2CCCO2)c(C#N)c2c1COC(C)(C)C2` (stereo not drawn), “inactive”.
As for `N#Cc1nc(COc2ccc(Br)cc2)oc1N1CCCC1`, the compound was classed as inactive.
The same measure, in the same setting: to `CCCC1Cc2c(sc3ncnc(N)c23)CO1` (stereo not drawn) belongs “inactive”.
Regarding `Cc1nc(Sc2cccn2C)c(C(F)(F)F)c(=O)[nH]1`, the result was inactive.
For `COC(=O)c1cc(Br)c(=O)n(-c2nccs2)c1`, the outcome was inactive.
The same measure, in the same setting: the same measure for `Cc1ccc(SCc2[nH]nc3c2C(c2ccc(C)o2)C(C#N)=C(N)O3)cc1` (stereo not drawn): “inactive”.
On the same count and under the same terms, the same measure for `COc1cccc(C2C(C(=O)c3cc4ccccc4o3)=C(O)C(=O)N2CCN(C)C)c1OC` (stereo not drawn): “inactive”; for `Cc1cc(C)n(CC2CC(=O)N(c3ccc(Cl)c(Cl)c3)C2=O)n1` (stereo not drawn): “inactive”; for `CN1CCN(c2nc3c(c(=O)n(C)c(=O)n3C)n2Cc2cccc3ccccc23)CC1`: “inactive”.
As for `CC(C)C(=O)N1CCN(c2nc(-c3ccccc3)c3c(c2C#N)CCCC3)CC1`, the compound was classed as inactive.
For the compound `CCSc1nc(O)c(C2OC(=O)c3c2ccc(OC)c3OC)c(=O)n1-c1ccccc1` (stereo not drawn), the call was inactive.
With `COc1cccc(NC(=O)CC2SC(=Nc3ccccc3)NC2=O)c1` (stereo not drawn), the outcome was inactive.
Regarding `Cc1nnc(NCc2n[nH]c(=O)c3ccccc23)c2ccccc12`, the call was inactive.
